Measured values published in ChEMBL document CHEMBL3994650, “New 1,4-dihydro[1,8]naphthyridine derivatives as DNA gyrase inhibitors” (Bioorg Med Chem Lett, 2017).
In brackets after ≈: the same amount, converted by molar mass. Activity calls are given as the source filed them. The rule behind the calls is not given here.

How the values were obtained:
Klebsiella pneumoniae = test: Antibacterial activity against Klebsiella pneumoniae ATCC 700603 incubated after 24 hrs by resazurin dye based broth microdilution assay; format: functional; details: Klebsiella pneumoniae, 700603, 24 h
Listeria monocytogenes = test: Antibacterial activity against Listeria monocytogenes ATCC 7644 incubated after 24 hrs by resazurin dye based broth microdilution assay; format: functional; details: ATCC 7644, 24 h
Enterococcus faecalis [1] = test: Antibacterial activity against Enterococcus faecalis ATCC 51299 incubated after 24 hrs by resazurin dye based broth microdilution assay; format: functional; details: ATCC 51299, 24 h
Escherichia coli [2] = test: Antibacterial activity against Escherichia coli ATCC 25922 incubated after 24 hrs by resazurin dye based broth microdilution assay; format: functional; details: ATCC 25922, 24 h
Escherichia coli [3] = test: Antibacterial activity against Escherichia coli ATCC 35218 incubated after 24 hrs by resazurin dye based broth microdilution assay; format: functional; details: ATCC 35218, 24 h
Enterococcus faecalis [4] = test: Antibacterial activity against Enterococcus faecalis ATCC 29212 incubated after 24 hrs by resazurin dye based broth microdilution assay; format: functional; details: ATCC 29212, 24 h
Pseudomonas aeruginosa = test: Antibacterial activity against Pseudomonas aeruginosa ATCC 27853 incubated after 24 hrs by resazurin dye based broth microdilution assay; format: functional; details: ATCC 27853, 24 h
Staphylococcus aureus [5] = test: Antibacterial activity against Staphylococcus aureus ATCC 25923 incubated after 24 hrs by resazurin dye based broth microdilution assay; format: functional; details: ATCC 25923, 24 h
Staphylococcus aureus [6] = test: Antibacterial activity against Staphylococcus aureus ATCC 25923 assessed as decrease in ATP level at […] ug/ml after 24 hrs by BacTiter-Glo reagent based bioluminescence assay; format: functional
NIH3T3 = test: Cytotoxicity against mouse NIH/3T3 cells assessed as reduction in cell proliferation after 24 hrs by MTT assay; format: cell-based; details: NIH3T3, 24 h
[7] = tested on: Escherichia coli ATCC 25922; test: Inhibition of Escherichia coli DNA gyrase assessed as inhibition of enzyme-mediated supercoiling of relaxed pHOT1 DNA substrate at […] to […] ug/ml after 30 mins by gel electrophoresis method
[8] = Selectivity index, ratio of IC50 for mouse NIH/3T3 cells to MIC90 for Listeria monocytogenes ATCC 7644; format: toxicity; details: read-out: Selectivity Index
[9] = tested on: Escherichia coli ATCC 25922; test: Inhibition of Escherichia coli DNA gyrase assessed as inhibition of enzyme-mediated supercoiling of relaxed pHOT1 DNA substrate after 30 mins by gel electrophoresis method
Method in brief: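 E. coli DNA gyrase (1 U) was incubated with relaxed pHOT1 DNA substrate (0.25 µg) for 30 min at 37 °C. Compounds were tested at 15.6, 7.8, 3.9 and 1.95 µg/L. Controls were supercoiled DNA, relaxed DNA, relaxed DNA plus gyrase, and 1% DMSO. Supercoiling was read by agarose gel electrophoresis.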

[10] = Selectivity index, ratio of IC50 for mouse NIH/3T3 cells to MIC90 for Klebsiella pneumoniae ATCC 700603; format: toxicity; details: read-out: Selectivity Index
[11] = Selectivity index, ratio of IC50 for mouse NIH/3T3 cells to MIC90 for Pseudomonas aeruginosa ATCC 27853; format: toxicity; details: read-out: Selectivity Index

| Compound | MIC90 (Klebsiella pneumoniae) | MIC90 (Listeria monocytogenes) | MIC90 (Enterococcus faecalis [1]) | MIC90 (Escherichia coli [2]) | MIC90 (Escherichia coli [3]) | MIC90 (Enterococcus faecalis [4]) | MIC90 (Pseudomonas aeruginosa) | MIC90 (Staphylococcus aureus [5]) | Activity (Staphylococcus aureus [6]) | IC50 (NIH3T3) | inhibition [7] | selectivity ratio [8] | inhibition [9] | selectivity ratio [10] | selectivity ratio [11] |
| --- | --- | --- | --- | --- | --- | --- | --- | --- | --- | --- | --- | --- | --- | --- | --- |
| CCOC(=O)c1cn(-c2ccc(F)cc2F)c2nc(Sc3nc4ccccc4s3)c(F)cc2c1=O | 125 µg/mL (≈ 243 µM) | 125 µg/mL (≈ 243 µM) | 125 µg/mL (≈ 243 µM) | 125 µg/mL (≈ 243 µM) | 125 µg/mL (≈ 243 µM) | 125 µg/mL (≈ 243 µM) | 125 µg/mL (≈ 243 µM) | 62.5 µg/mL (≈ 122 µM) |  |  |  |  |  |  |  |
| CCOC(=O)c1cn(-c2ccc(F)cc2F)c2nc(Sc3nc4cc(Cl)ccc4[nH]3)c(F)cc2c1=O | 125 µg/mL (≈ 235 µM) | 62.5 µg/mL (≈ 118 µM) | 125 µg/mL (≈ 235 µM) | 62.5 µg/mL (≈ 118 µM) | 125 µg/mL (≈ 235 µM) | 125 µg/mL (≈ 235 µM) | 125 µg/mL (≈ 235 µM) | 62.5 µg/mL (≈ 118 µM) |  |  |  |  |  |  |  |
| O=C(O)c1cn(C2CC2)c2cc(N3CCNCC3)c(F)cc2c1=O [CIPROFLOXACIN] | ≤ 1.95 µg/mL | 3.9 µg/mL (≈ 11.8 µM) | ≤ 1.95 µg/mL | ≤ 1.95 µg/mL | ≤ 1.95 µg/mL | ≤ 1.95 µg/mL | ≤ 1.95 µg/mL | ≤ 1.95 µg/mL | Active | 306 µg/mL (≈ 923 µM) |  |  |  |  |  |
| CCOC(=O)c1cn(-c2ccc(F)cc2F)c2nc(N3CCN(CCCN(C)C)CC3)c(F)cc2c1=O | 250 µg/mL (≈ 483 µM) | 125 µg/mL (≈ 242 µM) | 62.5 µg/mL (≈ 121 µM) | 125 µg/mL (≈ 242 µM) | 125 µg/mL (≈ 242 µM) | 125 µg/mL (≈ 242 µM) | 125 µg/mL (≈ 242 µM) | 62.5 µg/mL (≈ 121 µM) |  |  |  |  |  |  |  |
| COc1c(N2C[C@@H]3CCCN[C@@H]3C2)c(F)cc2c(=O)c(C(=O)O)cn(C3CC3)c12 [MOXIFLOXACIN] | 3.9 µg/mL (≈ 9.72 µM) | 3.9 µg/mL (≈ 9.72 µM) | ≤ 1.95 µg/mL | ≤ 1.95 µg/mL | ≤ 1.95 µg/mL | ≤ 1.95 µg/mL | 3.9 µg/mL (≈ 9.72 µM) | ≤ 1.95 µg/mL |  | 380 µg/mL (≈ 946 µM) | Active |  |  |  |  |
| CCOC(=O)c1cn(-c2ccc(F)cc2F)c2nc(Sc3nc4cc(C)ccc4[nH]3)c(F)cc2c1=O | 125 µg/mL (≈ 245 µM) | 125 µg/mL (≈ 245 µM) | 250 µg/mL (≈ 490 µM) | 125 µg/mL (≈ 245 µM) | 250 µg/mL (≈ 490 µM) | 125 µg/mL (≈ 245 µM) | 62.5 µg/mL (≈ 122 µM) | 62.5 µg/mL (≈ 122 µM) |  |  |  |  |  |  |  |
| O=C(O)c1cn(-c2ccc(F)cc2F)c2nc(Sc3nc4cc([N+](=O)[O-])ccc4[nH]3)c(F)cc2c1=O | 15.6 µg/mL (≈ 30.4 µM) | 15.6 µg/mL (≈ 30.4 µM) | 15.6 µg/mL (≈ 30.4 µM) | 3.9 µg/mL (≈ 7.6 µM) | 3.9 µg/mL (≈ 7.6 µM) | 7.8 µg/mL (≈ 15.2 µM) | 15.6 µg/mL (≈ 30.4 µM) | 1.95 µg/mL (≈ 3.8 µM) | Active | 122 µg/mL (≈ 237 µM) |  | 8 | Dose-dependent effect | 8 | 8 |
| N[C@@H]1[C@H]2CN(c3nc4c(cc3F)c(=O)c(C(=O)O)cn4-c3ccc(F)cc3F)C[C@@H]12 [TROVAFLOXACIN] | ≤ 1.95 µg/mL | ≤ 1.95 µg/mL | ≤ 1.95 µg/mL | ≤ 1.95 µg/mL | ≤ 1.95 µg/mL | ≤ 1.95 µg/mL | ≤ 1.95 µg/mL | ≤ 1.95 µg/mL | Active | 244 µg/mL (≈ 587 µM) | Active |  |  |  |  |
| O=C(O)c1cn(-c2ccc(F)cc2F)c2nc(Sc3nc4cc(Cl)ccc4[nH]3)c(F)cc2c1=O | 31.2 µg/mL (≈ 62.1 µM) | 15.6 µg/mL (≈ 31 µM) | 31.2 µg/mL (≈ 62.1 µM) | 15.6 µg/mL (≈ 31 µM) | 15.6 µg/mL (≈ 31 µM) | 31.2 µg/mL (≈ 62.1 µM) | 31.2 µg/mL (≈ 62.1 µM) | 7.8 µg/mL (≈ 15.5 µM) |  |  |  |  |  |  |  |
| CCOC(=O)c1cn(-c2ccc(F)cc2F)c2nc(Sc3nc4ccccc4[nH]3)c(F)cc2c1=O | 125 µg/mL (≈ 252 µM) | 125 µg/mL (≈ 252 µM) | 62.5 µg/mL (≈ 126 µM) | 62.5 µg/mL (≈ 126 µM) | 125 µg/mL (≈ 252 µM) | 125 µg/mL (≈ 252 µM) | 125 µg/mL (≈ 252 µM) | 125 µg/mL (≈ 252 µM) |  |  |  |  |  |  |  |
| Cc1ccc2[nH]c(Sc3nc4c(cc3F)c(=O)c(C(=O)O)cn4-c3ccc(F)cc3F)nc2c1 | 31.2 µg/mL (≈ 64.8 µM) | 31.2 µg/mL (≈ 64.8 µM) | 31.2 µg/mL (≈ 64.8 µM) | 7.8 µg/mL (≈ 16.2 µM) | 3.9 µg/mL (≈ 8.08 µM) | 31.2 µg/mL (≈ 64.8 µM) | 15.6 µg/mL (≈ 32.3 µM) | 3.9 µg/mL (≈ 8.08 µM) |  |  |  |  |  |  |  |
| CCOC(=O)c1cn(-c2ccc(F)cc2F)c2nc(Sc3nc4cc([N+](=O)[O-])ccc4[nH]3)c(F)cc2c1=O | 125 µg/mL (≈ 231 µM) | 125 µg/mL (≈ 231 µM) | 250 µg/mL (≈ 462 µM) | 250 µg/mL (≈ 462 µM) | 125 µg/mL (≈ 231 µM) | 250 µg/mL (≈ 462 µM) | 125 µg/mL (≈ 231 µM) | 125 µg/mL (≈ 231 µM) |  |  |  |  |  |  |  |
| O=C(O)c1cn(-c2ccc(F)cc2F)c2nc(Sc3nc4ccccc4s3)c(F)cc2c1=O | 31.2 µg/mL (≈ 64.4 µM) | 31.2 µg/mL (≈ 64.4 µM) | 62.5 µg/mL (≈ 129 µM) | 31.2 µg/mL (≈ 64.4 µM) | 31.2 µg/mL (≈ 64.4 µM) | 31.2 µg/mL (≈ 64.4 µM) | 31.2 µg/mL (≈ 64.4 µM) | 15.6 µg/mL (≈ 32.1 µM) |  |  |  |  |  |  |  |
| O=C(O)c1cn(-c2ccc(F)cc2F)c2nc(Sc3nc4ccccc4[nH]3)c(F)cc2c1=O | 31.2 µg/mL (≈ 66.7 µM) | 31.2 µg/mL (≈ 66.7 µM) | 31.2 µg/mL (≈ 66.7 µM) | 15.6 µg/mL (≈ 33.3 µM) | 15.6 µg/mL (≈ 33.3 µM) | 15.6 µg/mL (≈ 33.3 µM) | 31.2 µg/mL (≈ 66.7 µM) | 7.8 µg/mL (≈ 16.7 µM) |  |  |  |  |  |  |  |
